Measured values taken from PMC4381552 (Cell reports, 2014).
Blank lines part the entries; values can stand above or below the compound they belong to.

How the values were obtained:
[1] = ref Tijono et al., 2013; cited from earlier work
[2] = target: wild-type (WT) hSTING (Homo sapiens, UniProt Q86WV6, H232R); assay: ITC binding of DMXAA to STING CTD; settings: 25°C
[3] = target: hSTING^group1 (aa 140-379) (Homo sapiens, UniProt Q86WV6, E174G/H185L/H232R/L189M/Q196R/R191S/T181M/V194G/Y182F/Y186H); assay: ITC binding of DMXAA to STING CTD; settings: 25°C
[4] = target: hSTING^group3 (Homo sapiens, UniProt Q86WV6, A300E/A302V/D297E/H232R/Q276K/Q306R/S275A/Y274D); assay: ITC binding of DMXAA to STING CTD; settings: 25°C
[5] = target: hSTING^group4 (Homo sapiens, UniProt Q86WV6, A350V/E362R/E369D/F378L/G344N/H232R/K347M/K370Q/L346P/M357L/S345A/S353P/S379I/T354P/T356V/V343M/V351A); assay: ITC binding of DMXAA to STING CTD; settings: 25°C
[6] = target: hSTING^group2 (Homo sapiens, UniProt Q86WV6, D237N/G230I/H232R/I244V/K224M/L222R/T229N); assay: IFN-β luciferase reporter assay in transfected 293T cells; assay type: cell-based; settings: 0.18 mM DMXAA (50 μg/ml), 12 hr
[7] = target: hSTING^group134 (Homo sapiens, UniProt Q86WV6, A300E/A302V/A350V/D297E/E174G/E362R/E369D/F378L/G344N/H185L/H232R/K347M/K370Q/L189M/L346P/M357L/Q196R/Q276K/Q306R/R191S/S275A/S345A/S353P/S379I/T181M/T354P/T356V/V194G/V343M/V351A/Y182F/Y186H/Y274D); assay: IFN-β luciferase reporter assay in transfected 293T cells; assay type: cell-based; settings: 0.18 mM DMXAA (50 μg/ml), 12 hr, versus hSTING^group1234
Procedure, shortened: (§1)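 HEK293T cells were reverse-transfected with full-length STING plasmids, expressed at moderate levels, plus IFN-β reporter constructs. […] Luciferase was read 12 hr later. Gaussia luciferase was normalized to constitutive firefly luciferase. Values are means of triplicates + SEM, representative of three independent experiments.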

[8] = target: hSTING Q266I (Homo sapiens, UniProt Q86WV6, H232R/Q266I); assay: as above; assay type: cell-based; settings: 0.18 mM DMXAA, 12 hr
Procedure, shortened: as §1

[9] = target: hSTING Q266L (Homo sapiens, UniProt Q86WV6, H232R/Q266L); assay: as above; assay type: cell-based; settings: 0.18 mM DMXAA, 12 hr
Procedure, shortened: as §1

[10] = target: hSTING G166S (Homo sapiens, UniProt Q86WV6, G166S/H232R); assay: as above; assay type: cell-based; settings: 0.18 mM DMXAA, 12 hr
Procedure, shortened: as §1

[11] = target: hSTING I235L (Homo sapiens, UniProt Q86WV6, H232R/I235L); assay: as above; assay type: cell-based; settings: 0.18 mM DMXAA, 12 hr
Procedure, shortened: as §1

[12] = target: hSTING Q266V (Homo sapiens, UniProt Q86WV6, H232R/Q266V); assay: as above; assay type: cell-based; settings: 0.18 mM DMXAA, 12 hr
Procedure, shortened: as §1

[13] = target: WT hSTING (Homo sapiens, UniProt Q86WV6, H232R); assay: Cytokine/chemokine induction in STING^Gt/Gt BMDCs reconstituted with hSTING; assay type: cell-based; settings: 50 µg/ml DMXAA, 3 hr, real-time PCR
Procedure, shortened: (§2)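 STING-deficient BMDCs were derived from STINGGt/Gt mouse bone marrow cultured with GM-CSF for 10 days and plated at 1 × 10^6 cells/well. They were infected with retroviruses expressing hSTING variants, and hSTING levels were checked by western blot. […] IFNB1, CXCL10, CCL5 and IL-6 mRNA were measured by real-time PCR. Data are means ± SEM (n = 3) from one of two experiments.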

[14] = target: hSTING^G230I (Homo sapiens, UniProt Q86WV6, G230I/H232R); assay: as above; assay type: cell-based; settings: 50 µg/ml DMXAA, 3 hr, real-time PCR
Procedure, shortened: as §2

[15] = target: hSTING^S162A/Q266I (Homo sapiens, UniProt Q86WV6, H232R/Q266I/S162A); assay: as above; assay type: cell-based; settings: 50 µg/ml DMXAA, 3 hr, real-time PCR
Procedure, shortened: as §2

[16] = target: hSTING^S162A/G230I/Q266I (Homo sapiens, UniProt Q86WV6, G230I/H232R/Q266I/S162A); assay: as above; assay type: cell-based; settings: 50 µg/ml DMXAA
Procedure, shortened: as §2

[17] = target: hSTING^S162A (Homo sapiens, UniProt Q86WV6, H232R/S162A); assay: as above; assay type: cell-based; settings: 50 µg/ml DMXAA, 3 hr, real-time PCR
Procedure, shortened: as §2

[18] = test system: all hSTING alleles with S162A/Q266I double substitution; assay: IFN-β luciferase reporter assay in transfected 293T cells; assay type: cell-based, human; settings: 0.18 mM DMXAA, alleles R232, HAQ, H232, AQ, Q293
Procedure, shortened: as §1

[19] = test system: non-small-cell lung cancer; settings: in combination with paclitaxel and carboplatin; ref Lara et al., 2011; cited from earlier work

hSTING^S162A/G230I/Q266I, sequence (Q86WV6 whole entry S162A/G230I/H232R/Q266I): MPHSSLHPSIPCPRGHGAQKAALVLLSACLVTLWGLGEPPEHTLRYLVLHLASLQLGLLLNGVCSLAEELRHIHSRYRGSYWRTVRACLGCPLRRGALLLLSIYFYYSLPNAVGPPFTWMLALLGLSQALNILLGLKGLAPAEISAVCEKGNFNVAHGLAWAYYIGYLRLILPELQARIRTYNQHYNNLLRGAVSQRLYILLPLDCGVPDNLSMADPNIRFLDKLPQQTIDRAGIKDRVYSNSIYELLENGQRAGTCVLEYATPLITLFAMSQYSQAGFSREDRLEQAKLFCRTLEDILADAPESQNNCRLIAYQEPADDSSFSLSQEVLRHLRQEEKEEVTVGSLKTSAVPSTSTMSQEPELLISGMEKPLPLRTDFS
hSTING Q266I, sequence (Q86WV6 whole entry H232R/Q266I): as the sequence (Q86WV6 whole entry S162A/G230I/H232R/Q266I) above, with A162S, I230G counted along it
wild-type (WT) hSTING, sequence (Q86WV6 140-379 H232R): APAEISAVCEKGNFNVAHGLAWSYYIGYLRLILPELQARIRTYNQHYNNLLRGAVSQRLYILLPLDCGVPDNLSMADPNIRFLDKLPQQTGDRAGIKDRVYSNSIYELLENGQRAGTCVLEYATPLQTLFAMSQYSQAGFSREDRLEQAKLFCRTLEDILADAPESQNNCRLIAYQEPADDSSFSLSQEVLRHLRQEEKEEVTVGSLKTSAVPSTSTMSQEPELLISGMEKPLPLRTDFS
hSTING Q266L, sequence (Q86WV6 whole entry H232R/Q266L): as the sequence (Q86WV6 whole entry S162A/G230I/H232R/Q266I) above, with A162S, I230G, I266L counted along it
hSTING^group2, sequence (Q86WV6 whole entry L222R/K224M/T229N/G230I/H232R/D237N/I244V): as the sequence (Q86WV6 whole entry S162A/G230I/H232R/Q266I) above, with A162S, L222R, K224M, T229N, D237N, I244V, I266Q counted along it
hSTING^group4, sequence (Q86WV6 140-379 with the stated changes): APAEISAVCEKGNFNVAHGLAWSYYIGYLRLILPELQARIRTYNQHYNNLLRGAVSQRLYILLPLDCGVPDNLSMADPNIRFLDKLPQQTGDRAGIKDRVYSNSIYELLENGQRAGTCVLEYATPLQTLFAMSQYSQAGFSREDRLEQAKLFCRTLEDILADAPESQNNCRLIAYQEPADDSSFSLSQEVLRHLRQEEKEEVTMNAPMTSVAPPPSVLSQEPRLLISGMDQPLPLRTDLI
hSTING^S162A/Q266I, sequence (Q86WV6 whole entry S162A/H232R/Q266I): as the sequence (Q86WV6 whole entry S162A/G230I/H232R/Q266I) above, with I230G counted along it
hSTING^group3, sequence (Q86WV6 140-379 H232R/Y274D/S275A/Q276K/D297E/A300E/A302V/Q306R): as the sequence (Q86WV6 140-379 H232R) above, with Y135D, S136A, Q137K, D158E, A161E, A163V, Q167R counted along it
hSTING^group1 (aa 140-379), sequence (Q86WV6 140-379 E174G/T181M/Y182F/H185L/Y186H/L189M/R191S/V194G/Q196R/H232R): as the sequence (Q86WV6 140-379 H232R) above, with E35G, T42M, Y43F, H46L, Y47H, L50M, R52S, V55G, Q57R counted along it
hSTING^S162A, sequence (Q86WV6 whole entry S162A/H232R): as the sequence (Q86WV6 whole entry S162A/G230I/H232R/Q266I) above, with I230G, I266Q counted along it
WT hSTING, sequence (Q86WV6 whole entry H232R): as the sequence (Q86WV6 whole entry S162A/G230I/H232R/Q266I) above, with A162S, I230G, I266Q counted along it
hSTING I235L, sequence (Q86WV6 whole entry H232R/I235L): as the sequence (Q86WV6 whole entry S162A/G230I/H232R/Q266I) above, with A162S, I230G, I235L, I266Q counted along it
hSTING G166S, sequence (Q86WV6 whole entry G166S/H232R): as the sequence (Q86WV6 whole entry S162A/G230I/H232R/Q266I) above, with A162S, G166S, I230G, I266Q counted along it
hSTING^group134, sequence (Q86WV6 1-379 with the stated changes): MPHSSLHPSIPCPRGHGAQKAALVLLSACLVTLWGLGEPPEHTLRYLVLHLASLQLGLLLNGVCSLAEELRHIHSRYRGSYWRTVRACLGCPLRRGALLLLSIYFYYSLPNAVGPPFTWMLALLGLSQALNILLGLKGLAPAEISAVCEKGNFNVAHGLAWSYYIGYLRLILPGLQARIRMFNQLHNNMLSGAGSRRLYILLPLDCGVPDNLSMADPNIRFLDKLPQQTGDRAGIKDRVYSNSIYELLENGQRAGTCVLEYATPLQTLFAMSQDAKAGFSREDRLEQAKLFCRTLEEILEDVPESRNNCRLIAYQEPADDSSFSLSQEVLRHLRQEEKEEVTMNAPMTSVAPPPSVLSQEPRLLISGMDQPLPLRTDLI
hSTING^G230I, sequence (Q86WV6 whole entry G230I/H232R): as the sequence (Q86WV6 whole entry S162A/G230I/H232R/Q266I) above, with A162S, I266Q counted along it
hSTING Q266V, sequence (Q86WV6 whole entry H232R/Q266V): as the sequence (Q86WV6 whole entry S162A/G230I/H232R/Q266I) above, with A162S, I230G, I266V counted along it

Structure (SMILES): Cc1ccc2oc3c(CC(=O)O)cccc3c(=O)c2c1 [7-methyl-XAA]
- activity in human [1]: weak yet human-active

Structure (SMILES): Cc1cccc2oc3c(CC(=O)O)cccc3c(=O)c12 [8-methyl-XAA]
- activity in human [1]: weak yet human-active

- binding to DMXAA [2]: no detectable binding
- binding to DMXAA [3]: no detectable binding
- binding to DMXAA [4]: no detectable binding
- binding to DMXAA [5]: no detectable binding
- IFN-β reporter response [6]: showed responsiveness to DMXAA
- IFN-β reporter response [7]: strongly diminished DMXAA activation
- IFN-β induction [8]: conferred DMXAA sensitivity
- IFN-β induction [9]: less pronounced gain
- IFN-β induction [10]: showed no effects
- IFN-β induction [11]: showed no effects
- IFN-β induction [12]: showed no effects
- IFN-β mRNA upregulation [13]: did not induce the upregulation
- increase in IFN-β mRNA levels [14]: 2.6 fold
- increase in IFN-β mRNA levels [15]: 3.1 fold
- increase in IFN-β mRNA levels ([16]; 3 hr, real-time PCR): 4.2 fold
- CXCL10 production (supernatant, ELISA) ([16]; 18 hr): highest level of CXCL10 production
- increase in IFN-β mRNA levels [17]: 2.2 fold
Structure (SMILES): Cc1ccc2c(=O)c3cccc(CC(=O)O)c3oc2c1C [DMXAA, 5,6-dimethylxanthenone-4-acetic acid]
- upregulation of CXCL10, CCL5, and IL-6 mRNAs ([16]; 3 hr, real-time PCR): strongest induction among the four mutants
- DMXAA responsiveness (IFN-β reporter) [18]: able to induce DMXAA responsiveness
- outcome of human phase III trials [19]: failed
